# UPR XBP1 act – activators of adaptive XBP1 UPR arm, primary screen, cell-based, CHO-XBP1 luciferase reporter, luminescence, uHTS | IRE1-XBP1 UPR activation; percent of tunicamycin response, DMSO as zero | activation, % at 20 µM | 330,000 compounds, 0.33% hits | AID 463104, 2010;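 active means versus positive control, 20 µM dose yields 30% or more activation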;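 further: 100% = tunicamycin at 10 µg/mL and 0% = DMSO only wells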
#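 incubation = overnight seeding at 37 °C, 6 h compound treatment at 37 °C | assay system = CHO-XBP1 cells stably carrying IRE1-XBP1-driven luciferase reporter | input = 1000 cells per well | detection = luciferase luminescence | dosing = single point, 20 µM final compound, 1% DMSO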
# tim23-1 inh – growth inhibitors of tim23-1 mutant yeast, primary screen, luminescence, uHTS | S. cerevisiae tim23-1 growth, BacTiter-Glo luminescence, 24 h | inhibition, % at 20 µM | 330,000 compounds, 1.3% hits;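 active means growth inhibition of the mutant yeast at or above 50%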;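 further: temperature-sensitive mutant grown at 25 °C; plate controls were DMSO-treated mutant yeast for no effect and medium wells lacking yeast for full effect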
# tim10-1 inh – growth inhibitors of tim10-1 mutant yeast, primary screen, luminescence, uHTS; S. cerevisiae tim10-1 ts strain growth, BacTiter-Glo, 24 h; inhibition, % at 20 µM; 330,000 compounds, 2.2% hits; AID 463190, 2010;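 active means inhibition of at least 40%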;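 further: mutant grown at 25 °C; 0% = DMSO wells with yeast and 100% = wells holding no yeast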
# CHOP UPR activ – activators of apoptotic CHOP UPR arm, primary screen, cell-based, CHO-CHOP luciferase reporter, luminescence, uHTS; UPR activation; percent of tunicamycin response over DMSO baseline; activation, % at 10 µM; 330,000 compounds, 0.34% hits;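 active means at 10 µM dose, activation of 40% or more, normalized to positive control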;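 further: 100% = tunicamycin at 10 µg/mL and 0% = DMSO alone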
#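 Assay system: CHO-CHOP cells, stable luciferase reporter of PERK-eIF2a-CHOP signalling / Buffer or medium: F12 plus 10% serum / Compound dosing: one dose, 10 µM in 0.5% DMSO / Times: 6 h compound treatment, 37 °C / Technique: luciferase luminescence / Read-out: % reporter activation, DMSO baseline versus tunicamycin full activation / Benchmarks: tunicamycin and DMSO controls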
# TIM10 inh – growth inhibitors of isogenic TIM10 control yeast, primary screen, counter-screen for tim10-1 yeast inhibitor project, luminescence, uHTS. S. cerevisiae TIM10 strain growth, BacTiter-Glo luminescence, 24 h. inhibition, % at 10 µM. 330,000 compounds, 1.4% hits;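 active means inhibition of 40% or more at the single tested concentration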;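 further: wild-type TIM10 isogenic control strain grown at permissive 25 °C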
# tim23-1 conf – tim23-1 mutant yeast growth inhibitors, confirmation, luminescence, single concentration | shares compounds with tim23-1 inh | S. cerevisiae tim23-1 growth, BacTiter-Glo luminescence, 24 h | inhibition, % at 20 µM | 4,400 compounds, 83% hits;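 active means inhibition above about 39% in either of two replicate wells at 20 µM, limit read from the data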;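 further: temperature-sensitive tim23-1 mutant grown at 25 °C; 0% = DMSO wells with yeast and 100% = medium wells without yeast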
# An asterisk follows results filed as active; nt = not tested or not shown. Compounds with a hit are over-represented: about 3.9% of the library has one in this group of screens.
SMILES,UPR XBP1 act,tim23-1 inh,tim10-1 inh,CHOP UPR activ,TIM10 inh,tim23-1 conf
O=C(COC(=O)c1ccc(O)cc1O)NC1CCCCCC1,-2.7,27.4,15.4,0.4,5.3,nt
COc1ccc(C(=O)Nc2cc(C(=O)O)cc(C(=O)O)c2)cc1Cl,-3.2,1.8,6.3,1.4,-1.6,nt
O=C(c1ccc2ccccc2n1)N1CCN(S(=O)(=O)c2ccc(Cl)cc2)CC1,-0.5,50.4*,26.9,1.2,21.8,36.0
CCN(CC)S(=O)(=O)c1ccc(C(=O)OCn2nnc3ccccc3c2=O)cc1,-3.9,70.4*,14.0,-1.9,-21.4,56.1*
COc1ccc(NC(=O)c2cc(C3CC3)nc3c2cnn3C(C)C)cc1OC,1.9,21.0,-0.8,0.0,-15.4,nt
O=C(C1CCCN(S(=O)(=O)c2ccc(F)cc2)C1)N1CCCCCC1 (centres undefined),-2.1,29.0,22.2,1.4,18.6,nt
CN(C)c1ccc(/C=N/n2c(C3CCCCC3)n[nH]c2=S)cc1,-2.9,50.3*,14.4,1.9,8.6,33.1
CC(C)(C)SCCNC(=O)c1ccc(Cl)c([N+](=O)[O-])c1,-0.5,53.0*,34.2,1.3,9.3,29.1
COc1ccc(/C=C/C2=Nc3ccccc3NC(C)(C)C2)cc1OC,0.1,50.8*,19.1,2.9,13.3,43.1*
COc1c(-c2ccccc2)oc2c(ccc3occc32)c1=O,3.6,24.7,7.2,0.1,-12.0,nt
O=C(COC(=O)COc1ccc(Cl)cc1)NCCNC(=O)COC(=O)COc1ccc(Cl)cc1,-2.4,92.9*,-13.7,-0.4,-1.3,2.9
NC1=C(c2ccccc2)C(=O)NC1=O,-3.6,0.3,11.1,-1.6,-6.6,nt
Cc1ccc(S(=O)(=O)N(CC(=O)NC2CC2)c2ccc(C)c(Cl)c2)cc1,-5.7,14.9,15.8,-0.6,-1.5,nt
Cc1nc2ccccc2c(=O)n1/N=C/c1cc(Br)ccc1O,1.6,69.2*,35.5,1.1,-1.4,75.7*
Cc1ccc(S(=O)(=O)N2CCN(C(=O)[C@H](Cc3ccccc3)NC(=O)c3ccco3)CC2)cc1C,-3.5,4.7,4.0,0.4,9.8,nt
O=C(NC(=S)Nc1cccc(Cl)c1N1CCCCC1)c1cccs1,1.0,52.7*,32.1,-0.9,38.3,-131.4
COc1ccc(-c2cc3cc(OC)c(OC)cc3cn2)cc1,15.3,40.7,-19.7,5.3,1.8,nt
CC(=O)N1CCN(c2ccc(NC(=O)c3ccc([N+](=O)[O-])o3)cc2Cl)CC1,-2.8,51.3*,13.2,72.8*,35.1,75.5*
CCOC(=O)C1=C(COC(=O)Cc2c(F)cccc2Cl)NC(=O)NC1C (centres undefined),2.7,4.9,5.1,0.6,-3.2,nt
N/C(=N\OC(=O)c1cccc(Br)c1)c1ccc([N+](=O)[O-])cc1,5.2,16.2,20.0,5.9,4.2,nt
COc1ccc(CC(=O)Nc2c3c(nn2-c2ccccc2C)CS(=O)C3)cc1 (centres undefined),-1.6,96.6*,14.2,-0.2,-12.1,3.6
O=C(Cn1nc(Cl)nc1Cl)c1ccc2c(c1)OCCO2,-2.3,54.6*,26.0,1.4,16.1,38.2
CC1Sc2ccc(S(=O)(=O)N3CCC(C(=O)Nc4ccc(Cl)cc4)CC3)cc2NC1=O (centres undefined),1.0,7.4,18.3,4.1,-4.4,nt
CC(=O)c1ccc(OCCCC(=O)Nc2cccc(S(=O)(=O)N3CCCCC3)c2)cc1,-3.5,13.3,22.3,-1.5,-0.4,nt
NC(=O)c1cccc([N+](=O)[O-])c1,-2.1,-6.4,-11.5,0.8,11.4,nt
SMILES,UPR XBP1 act,tim23-1 inh,tim10-1 inh,CHOP UPR activ,TIM10 inh,tim23-1 conf
c1ccc(-c2cc3cc4c(cc3cn2)OCO4)cc1,1.1,62.4*,-32.2,2.0,-16.8,49.8*
O=C(Nc1cccc(Cl)c1)C1CCCCC1,3.3,66.5*,24.7,0.4,32.7,69.3*
Cc1cccc(NC(=S)NCCc2ccccc2)c1C,-2.5,44.5,20.8,4.3,19.6,nt
COc1ccc(NC(=O)CN(C)C(=O)c2cc3c(s2)CCC(C)C3)cc1 (centres undefined),-2.0,32.3,14.2,-1.0,-6.1,nt
Cc1ccc(NCC(=O)Nc2cccc(F)c2)cc1S(=O)(=O)N1CCCCCC1,-2.7,26.3,10.7,-0.4,5.4,nt
Brc1ccc(OCc2nnnn2-c2ccccc2)cc1,0.0,51.8*,-7.6,0.8,7.7,38.8*
O=C(NCCc1ccccc1)c1cccc2c1C(=O)N(C1CCCCC1)C2,1.8,50.6*,26.0,2.9,24.4,39.4
COc1ccc(OC)c(/C=C/C(=O)c2ccc3c(c2)OCCO3)c1,-0.9,34.1,-2.7,8.7,-2.8,nt
COc1ccc(NC(=O)c2cc(S(=O)(=O)NCC3COc4ccccc4O3)ccc2F)cc1 (centres undefined),-4.5,57.7*,35.4,0.7,30.6,65.1*
N#C/C(=C\c1cccnc1)c1ccc([N+](=O)[O-])cc1,-1.6,55.2*,33.9,2.8,28.0,36.1
COc1cc(/C=N/NC(=O)c2ccc(N)cc2)ccc1OC(=O)c1cccc(C)c1,0.8,65.0*,27.9,1.3,24.5,72.6*
O=C(COC(=O)c1cc([N+](=O)[O-])ccc1N1CCOCC1)NCc1ccc(Cl)cc1Cl,-0.4,50.9*,24.0,1.2,11.8,48.0*
CCn1c(/C=N/c2nc3ccccc3n2C)nc2ccccc21,7.5,55.9*,31.4,0.7,18.1,42.1*
COc1cc2oc(=O)cc(-c3ccc(-c4ccc(O)cc4)cc3)c2c(OC)c1OC,1.9,55.7*,27.7,3.2,1.0,35.4
Cc1ccc(S(=O)(=O)N2CCCN(S(=O)(=O)c3ccccc3Br)CC2)cc1,1.2,52.2*,22.0,1.6,1.7,24.4
N/C(CCS(=O)(=O)c1ccc(Cl)cc1)=N\OC(=O)c1ccc(Cl)cc1,2.3,15.5,20.3,3.6,24.1,nt
C=CCn1c(-c2csc3ccccc23)n[nH]c1=S,-0.1,33.0,35.8,0.9,32.3,nt
CC(c1ccccc1)n1c(-c2cccs2)nc2c(c(=O)c3ccccc3n2C)c1=O (centres undefined),6.0,51.5*,-1.4,-0.5,31.5,32.8
Cc1cc(C)c(C#N)c(SCc2ccc(F)cc2)n1,2.0,12.3,14.8,0.8,19.6,nt
COc1ccc(C2Nc3cccc4cccc(c34)N2)cc1Br,-3.3,55.7*,23.2,2.0,25.8,55.4*
CCn1c(=O)c2sccc2n(Cc2cc(C(=O)OC)ccc2OC)c1=O,5.1,32.6,4.5,0.9,3.4,nt
COc1ccc(-c2nc(N)nc(C)c2Oc2ccccc2Br)c(O)c1,-2.6,50.4*,33.1,-0.2,1.2,46.8*
CC(=O)Nc1ccc(NC(=O)COC(=O)c2c(C)nn(-c3ccccc3)c2C)cc1,-0.9,2.2,10.9,1.1,7.0,nt
CC(=O)c1cccc(S(=O)(=O)N2CCC(C(=O)N(C)Cc3ccc(Cl)s3)CC2)c1,-3.3,18.5,23.7,0.7,6.1,nt
